Published values gathered from unrelated publications.
Protocols differ between the studies behind these lines.
Target: Glycogen synthase kinase-3 beta (GSK3B, Homo sapiens, UniProt P49841)
Action: inhibitor

Compound | effect on | method | cell line | tested at | inhibition
CNc1cc(Oc2cc(C(=O)Nc3cc(N4CCN(C)CC4)cc(C(F)(F)F)c3)ccc2C)ncn1 | target engagement in cells | chemoproteomics | Huh-7 | 1 µM | -17.6%
CN1CC(Oc2cnc(C#N)cc2-c2ccn3nc(NC(=O)C4CC4)cc3c2)C1 | enzyme activity |  |  | 1 µM | -8%
CCCS(=O)(=O)Nc1ccc(F)c(C(=O)c2c[nH]c3ncc(-c4ccc(Cl)cc4)cc23)c1F | enzyme activity |  |  | 1 µM | < 20%
COc1cc2ncnc(Nc3ccc(Oc4ccccc4)c(C)c3C)c2cc1OC | enzyme activity |  |  | 1 µM | 4%
CS(=O)(=O)Nc1cccc(-c2csc(NC(=O)CSc3nc4nccnc4c(=O)n3CCc3ccccc3)n2)c1 | enzyme activity |  |  | 10 µM | 2%
COc1ccc2c(c1)O[C@H]1c3ccc(OC)cc3OC[C@@H]21 | enzyme activity | ADP detection |  | 100 µM | 32.9%
CN(C)C1CCN(CC#Cc2nn(C3CCCC3)c3nc(NCc4ccccc4)ncc23)C1 (stereo not shown) | enzyme activity | FRET |  | 0.1 µM | -4%
COc1ccc(-c2nc3ccc(C4=NNC(=O)CC4C)cc3[nH]2)cc1 (stereo not shown) | enzyme activity | ADP detection |  | 100 µM | 21.5%
c1ccc(CNc2nc(N3CCOc4ccccc43)nc3c2CCCC3)cc1 | target engagement in cells | chemoproteomics |  | 20 mM | -3.9%
Cc1nc(-c2ccc(OCC(C)C)c(C#N)c2)sc1C(=O)O | enzyme activity | ADP detection |  | 100 µM | 66.9%
CC/C(=N\NC(=O)NCc1cccc(O)c1)c1ccc(O)c(C)c1O | enzyme activity |  |  | 0.1 µM | 8.6%
NC(=O)c1cnccn1 | enzyme activity | ADP detection |  | 100 µM | 7.9%
CCN(CC)CCNC(=O)c1c(C)[nH]c(/C=C2\C(=O)Nc3ccc(F)cc32)c1C | enzyme activity |  |  | 0.3 µM | -4%
